Compounds with a hit are over-represented: about 1.4% of the library has one in this group of screens.
ABHD4 inh – ABHD4 (mouse) inhibition, primary FP screen; purified mABHD4, FP-Rh probe fluorescence polarization; Q8VD66; AID 720543; inhibition, % at 8.92 µM; 370,000 tested, 0.54% active;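 active = inhibition exceeding the mean over every tested compound plus 3 SD, cut at about 30% in these data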
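Test system: mABHD4 protein | Buffer or medium: HEPES pH 7.0 buffer, 150 mM NaCl, 0.01% Pluronic F-127 | Probe or stimulus: FP-Rh fluorescent activity-based probe, added after compound pre-incubation | Timing: Pre-incubation 45 min, probe exposure 60 min, at 25 °C | Technique: Fluorescence polarization, excitation 525 nm, emission 598 nm, BODIPY TMR filters | Repeats: Single well per compound (singlicate)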
SIAE primary – human SIAE inhibition, primary screen. inhibition, % at 9.66 µM. SIAE FP-Rh probe binding, fluorescence polarization. 370,000 tested, 0.69% active;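 active = inhibition above a cutoff: mean of compounds within the control limits plus 3 SD of those, cut at about 17% in these data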
Target sequence (Q9HAT2 whole entry, looked up): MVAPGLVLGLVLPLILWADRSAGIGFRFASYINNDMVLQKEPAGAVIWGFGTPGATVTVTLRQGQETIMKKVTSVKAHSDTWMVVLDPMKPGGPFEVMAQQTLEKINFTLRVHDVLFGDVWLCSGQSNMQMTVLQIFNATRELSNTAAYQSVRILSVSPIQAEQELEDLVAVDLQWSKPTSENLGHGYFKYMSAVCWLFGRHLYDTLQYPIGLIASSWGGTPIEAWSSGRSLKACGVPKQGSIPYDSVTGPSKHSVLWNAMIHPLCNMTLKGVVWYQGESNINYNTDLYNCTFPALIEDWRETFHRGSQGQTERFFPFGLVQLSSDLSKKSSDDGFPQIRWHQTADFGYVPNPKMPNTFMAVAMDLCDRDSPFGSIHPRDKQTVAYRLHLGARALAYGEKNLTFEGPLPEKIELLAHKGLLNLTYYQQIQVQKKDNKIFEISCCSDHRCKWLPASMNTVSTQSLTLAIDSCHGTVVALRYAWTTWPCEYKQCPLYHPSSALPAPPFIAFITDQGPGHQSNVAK
HTRA1 inh – HTRA1 (human) protease inhibition; Q92743; inhibition, % at 5.96 µM; 340,000 tested, 0.5% active; recombinant HTRA1, FP-rhodamine activity-based probe, fluorescence polarization; in the data active = inhibition above about 36%
RBBP9 inhibitor – blocks human serine hydrolase RBBP9; O75884; recombinant RBBP9, FP-Rh probe fluorescence polarization; inhibition, % at 7.94 µM; 220,000 tested, 0.2% active;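 active = inhibition above the campaign mean of all tested compounds plus 3 SD, cut at about 14% in these data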
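Measured by: FP readout at 525/598 nm; material: recombinant human RBBP9; also added: Serine-hydrolase probe FP-Rh, 375 nM pre-mixing; medium: Tris buffer pH 8.0, NaCl, Pluronic; replication: one well per compound; doses: one concentration, 7.94 µM nominal, 0.794% DMSO; timing: preincubation 30 min plus labeling 45 min at 25 °C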
SIAE inh conf – confirmation of human SIAE inhibitors; shares compounds with SIAE primary; SIAE FP-Rh activity-based probe, fluorescence polarization; inhibition, % at 9.66 µM; 2,300 tested, 13% active; AID 1117263;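 active = mean inhibition of the replicates above the hit cutoff set in the primary screen, cut at about 17% in these data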;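 note: inhibitors lower polarization as more probe stays unbound to SIAE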
Numbers stand for hits; - = inactive; . = not tested or not shown.

SMILES	ABHD4 inh	SIAE primary	HTRA1 inh	RBBP9 inhibitor	SIAE inh conf
CN(C(=O)c1ccc(Cl)cc1)c1ccc(OCC(=O)Nc2cc(C(=O)O)ccc2Cl)cc1	-	-	.	.	.
O=C(NCC1CCCO1)c1cc(-c2ccc(F)cc2)no1 (configuration not stated)	-	-	-	.	.
Cc1sc(NC(=O)CS(=O)(=O)c2ccccc2)c(C(N)=O)c1C	-	17	-	.	-
CCN(CC)C(=O)c1cn(-c2cccc(OC)c2)c(=O)c2ccccc12	-	21	-	.	-
CC(=O)OCC(=O)N1CCN(C(=O)C(=O)c2cccc(C(F)(F)F)c2)CC1	-	-	.	.	.
CCN(CC)CCC#CC(O)(c1ccccc1)C1CCCCC1 (configuration not stated)	-	-	-	-	.
Cc1c(C(=O)Nc2ccccc2)c2ccc(C(F)(F)F)cc2n1O	-	25	.	.	29
C[C@H](CO)N1C[C@H](C)[C@@H](CN(C)C(=O)NC2CCCCC2)Oc2c(NC(=O)C3CCCCC3)cccc2C1=O	-	-	-	.	.
CCCn1cnc2cc(NCc3ccccn3)ccc21	-	-	-	.	.
O=C(OCc1cn(Cc2ccccc2F)nn1)N1CCCC1	-	-	.	.	.
CCN1CCN(S(=O)(=O)c2ccc(Cl)c(C(=O)Nc3ccccc3N3CCCCC3)c2)CC1	-	17	-	.	-
CCOCCCNC(=O)CN1C(=O)CSc2cc(S(=O)(=O)N3CCCCCC3)ccc21	-	31	-	-	-
CCOc1ccc(Oc2ccc(NC(=O)CSc3nncn3C)cc2)cc1	-	19	-	.	-
COc1ccc(CNC(=O)c2cc3ccccc3oc2=O)cc1	-	-	-	.	.
O=C(N/N=C/c1ccoc1)c1cc(Br)ccc1O	-	18.6	-	.	-
Cn1c(=O)c(Nc2ccc(Cl)cc2)c2c3c(cccc31)C(=O)c1ccccc1-2	42	31	.	-	35
COc1cc(CCCN2CCNC[C@@H]2c2ccccc2)cc(OC)c1OC	-	-	-	.	.
COc1ccc(N2CCN(C(=O)COC(=O)CNC(=O)c3cccc(OC(F)F)c3)CC2)cc1	-	-	-	.	.
CCC(C)(C)c1ccc(OCCCC[n+]2ccccc2)c(C(C)(C)CC)c1	-	-	-	-	.
O=C(CN1CCN(c2ccc(O)cc2)CC1)Nc1cc(S(=O)(=O)N2CCCCC2)ccc1Cl	-	21	-	-	-
CC(C)(C)NCCC(O)c1cc(C(F)(F)F)nc2c(C(F)(F)F)cccc12 (configuration not stated)	-	78	-	.	-
CCOc1ccc(NC(=O)CN(C)C(=O)c2c(C)nn(-c3ccccc3)c2Cl)cc1OCC	-	19	-	.	-
CCOC(=O)C1=CCN(S(=O)(=O)c2cccc(Cl)c2)C1c1cccc(C)c1 (configuration not stated)	-	-	.	.	.
C/C(=N\Nc1nc2ccccc2[nH]1)c1cc2ccccc2o1	-	24	-	-	-
Cc1ccc(OCCn2cc(/C=N/NC(=O)c3ccncc3)c3ccccc32)cc1	-	29	-	-	-
SMILES	ABHD4 inh	SIAE primary	HTRA1 inh	RBBP9 inhibitor	SIAE inh conf
c1cc2c(cc1-c1cnc3n1CCC3)OCCO2	-	17	-	-	-
O=C(c1ccc(Cn2c(=S)[nH]c3ccccc3c2=O)cc1)N1CCN(c2ccccn2)CC1	-	23	-	-	-
Nc1sc(-c2ccccc2)cc1C(=O)NCCN1CCOCC1	-	-	.	.	.
Cc1c(NC(=S)NC(=O)c2cccc(Br)c2)c(=O)n(-c2ccccc2)n1C	-	17	-	.	-
COCCOC(=O)N1CCCCC1c1cc(C(=O)Nc2cccc3c2CCCC3)no1 (configuration not stated)	-	-	.	.	.
[O-]/C(=C(\C(=S)Nc1cccc2ccccc12)[n+]1ccccc1)c1ccc(Cl)s1	-	-	-	-	.
C[C@H](O)[C@@H]1CN2CCc3ccc(-c4ccc5c(c4)OCO5)cc3[C@@H]2C[C@@H]1N(C)C(=O)c1cccc(Cl)c1	-	-	.	.	.
CCCOc1ccc(C(=O)N/N=C/c2c[nH]c3ccc(Br)cc23)cc1	-	19	-	.	-
CC(=O)Nc1ccc(Nc2ccc3c4c(cc(=O)n3C)-c3ccccc3C(=O)c24)cc1	-	-	-	-	.
CC(C)NC(=S)N/N=C/c1c[nH]c2ccccc12	-	-	-	-	.
CN(C(=O)c1cccc(NC(=O)Cc2cccc(NC(=O)C3CCCN(C(=O)c4ccccc4)C3)c2)c1)C1CCC1 (configuration not stated)	-	-	-	.	.
Cc1cc(SCC(=O)N/N=C/c2ccc(O)cc2O)nc2ccccc12	-	22.8	-	.	-
CCOC(=O)[C@]12CCCC=C1N(CCC1=CCCCC1)C(=O)[C@H](CC(=O)N1CCCC1)C2	-	-	.	.	.
O=C(Oc1c(CN2CCOCC2)cc(Cl)c2cccnc12)c1ccc(F)cc1	-	-	-	-	.
O=C1[C@@H](CCc2ccccc2)[C@@H]2c3ccccc3C=NN2[C@@H]2c3ccccc3C=NN12	-	17.9	.	.	-
NS(=O)(=O)c1cccc(NC(=O)CC2(CC(=O)O)CCCC2)c1	-	36	-	.	-
O=C1S/C(=C\C=C\c2ccco2)C(=O)N1c1ccccc1	-	21	-	-	-
CCCn1cc(SCC(=O)NCc2ccco2)c2ccccc21	-	-	-	-	.
Brc1cccc(C=Nc2cccc3ncccc23)c1	-	-	-	.	.
CN(c1ccc(NC(=O)CCc2c[nH]c3ccccc23)cc1)c1ccccn1	-	27	.	.	22
COc1ccc(N2CCN(c3ncnc4scc(-c5ccc(C)cc5)c34)CC2)cc1	-	17.5	-	.	-
CCOC(=O)N1CCN(C(=O)c2ccc3c(SCC(=O)O)c4c(nc3c2)CCCC4)CC1	.	.	-	-	.
N#Cc1ccc(N=c2ssnc2Cl)cc1	-	22	-	-	17
CCN1C(=O)[C@H]2[C@@H](c3ccc(C)cc3)N3C(=O)N(c4cccc(Cl)c4)C(=O)[C@@]3(C)[C@H]2C1=O	-	23	-	.	-
CC(C)(C)CCN1CCC(CN2CCNC2=S)CC1	-	18	-	.	-
SMILES	ABHD4 inh	SIAE primary	HTRA1 inh	RBBP9 inhibitor	SIAE inh conf
Cc1ccc(-n2[nH]c(C)c(C=Nc3ccc4[nH]c(=O)[nH]c4c3)c2=O)cc1	-	23	-	-	-
COC(=O)Nc1ccc(S(=O)(=O)N2CCCC(C(=O)O)C2)cc1 (configuration not stated)	-	19	-	-	-
Clc1ccc2c(NNc3ccccc3Cl)ccnc2c1	-	-	-	-	.
FC(F)Oc1ccc(NC(=S)NNc2ccnc3cc(Cl)ccc23)cc1	-	35	-	-	-
COc1cc2ccccc2cc1C(=O)N1CCN(C(C)=O)CC1	-	22	-	.	-
O=C(CNS(=O)(=O)c1cccc(Br)c1)NCCCc1ccccc1	-	20.4	-	.	-
Cc1ccc(NC(=S)Nc2cc(C(=O)O)ccc2N2CC3CC(C2)c2cccc(=O)n2C3)cc1C (configuration not stated)	-	-	-	-	.
CCOc1ccc(NC(=O)CN(C)C(=O)c2c(C)nn(-c3ccc(F)cc3)c2Cl)cc1OCC	-	-	-	.	.

High-throughput results from PubChem.
